Measured values published in ChEMBL document CHEMBL4004832, “Synthesis, surfactant properties and antimicrobial activities of methyl glycopyranoside ethers” (2017).
Values after ≈ are worked out from the molar mass of the structure shown.

Legend:
Escherichia coli = test: Antibacterial activity against Escherichia coli ATCC 8739 after 18 hrs by broth microdilution assay; assay type: functional; conditions: ATCC 8739, 18 h
Listeria monocytogenes [1] = test: Antibacterial activity against Listeria monocytogenes CIP 103575 after 18 hrs by broth microdilution assay; assay type: functional; conditions: CIP 103575, 18 h
In short: (§1)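 Broth MIC testing on Gram-positive strains followed CLSI M100-S17 recommendations. […] Values are in mmol/L. Amoxicillin was the control for Listeria and Enterococcus strains and oxacillin for S. aureus strains.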

Enterococcus faecalis [2] = test: Antibacterial activity against Enterococcus faecalis ATCC 29212 after 18 hrs by broth microdilution assay; assay type: functional; conditions: ATCC 29212, 18 h; in short: as §1
[3] = Surfactant property of the compound in water assessed as critical micelle concentration or minimal hydrotropic concentration by platinum rod based tensiometric method
In short: (§2)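 Surface tension of aqueous solutions was measured by a rod method based on the Wilhelmy plate. Water was progressively concentrated with a stock surfactant solution at constant volume. At each concentration, readings continued until stable (SD of the last 5 values 0.2 mN/m). MHC or CMC and the plateau γsat were taken from the tension vs concentration curves.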

Pseudomonas aeruginosa = test: Antibacterial activity against Pseudomonas aeruginosa ATCC 27853 after 18 hrs by broth microdilution assay; assay type: functional; conditions: ATCC 27853, 18 h
Staphylococcus aureus [4] = test: Antibacterial activity against Staphylococcus aureus ATCC 29213 after 18 hrs by broth microdilution assay; assay type: functional; conditions: ATCC 29213, 18 h; in short: as §1
[5] = Surfactant property of the compound in aqueous solution assessed as critical micelle concentration or minimal hydrotropic concentration; in short: as §2
Listeria monocytogenes [6] = test: Antibacterial activity against Listeria monocytogenes isolate 015181840701 after 18 hrs by broth microdilution assay; assay type: functional; conditions: isolate 015181840701, 18 h; in short: as §1
Staphylococcus aureus [7] = test: Antibacterial activity against methicillin-resistant Staphylococcus aureus isolate HT 2002-0417 after 18 hrs by broth microdilution assay; assay type: functional; conditions: isolate HT 2002-0417, 18 h
In short: (§3)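 Staphylococcus aureus reference strains and methicillin- and daptomycin-resistant isolates tested by MIC according to CLSI guidance (M100-S17), with oxacillin as control. The endpoint is the lowest concentration with no growth in all replicates versus a negative control at 18 h. Values are reported in mmol/L.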

Staphylococcus aureus [8] = test: Antibacterial activity against daptomycin-resistant Staphylococcus aureus isolate ST 2014-1288 after 18 hrs by broth microdilution assay; assay type: functional; conditions: isolate ST 2014-1288, 18 h; in short: as §3
Staphylococcus aureus [9] = test: Antibacterial activity against methicillin-resistant Staphylococcus aureus Mu3 after 18 hrs by broth microdilution assay; assay type: functional; conditions: Mu3, 18 h; in short: as §3
Listeria monocytogenes [10] = test: Antibacterial activity against Listeria monocytogenes isolate 015189074801 after 18 hrs by broth microdilution assay; assay type: functional; conditions: isolate 015189074801, 18 h; in short: as §1
Staphylococcus aureus [11] = test: Antibacterial activity against daptomycin-resistant Staphylococcus aureus isolate ST 2015-0989 after 18 hrs by broth microdilution assay; assay type: functional; conditions: isolate ST 2015-0989, 18 h; in short: as §3
Staphylococcus aureus [12] = test: Antibacterial activity against Staphylococcus aureus ATCC 25923 after 18 hrs by broth microdilution assay; assay type: functional; conditions: ATCC 25923, 18 h; in short: as §3
Staphylococcus aureus [13] = test: Antibacterial activity against methicillin-resistant Staphylococcus aureus isolate HT 2004-0012 after 18 hrs by broth microdilution assay; assay type: functional; conditions: isolate HT 2004-0012, 18 h; in short: as §3
Staphylococcus aureus [14] = test: Antibacterial activity against methicillin-resistant Staphylococcus aureus isolate HT 2006-1004 after 18 hrs by broth microdilution assay; assay type: functional; conditions: isolate HT 2006-1004, 18 h; in short: as §3
Enterococcus faecium [15] = test: Antibacterial activity against Enterococcus faecium CIP 103510 after 18 hrs by broth microdilution assay; assay type: functional; conditions: CIP 103510, 18 h
In short: (§4)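 Enterococcus faecium strains (reference, clinical isolates, VanA isolate) tested by MIC following CLSI recommendations (M100-S17), with amoxicillin as control. […] Values are expressed in mmol/L.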

Enterococcus faecalis [16] = test: Antibacterial activity against Enterococcus faecalis isolate 015206179901 after 18 hrs by broth microdilution assay; assay type: functional; conditions: isolate 015206179901, 18 h; in short: as §1
Staphylococcus aureus [17] = test: Antibacterial activity against daptomycin-resistant Staphylococcus aureus isolate ST 2015-0188 after 18 hrs by broth microdilution assay; assay type: functional; conditions: isolate ST 2015-0188, 18 h; in short: as §3
Staphylococcus aureus [18] = test: Antibacterial activity against methicillin-resistant Staphylococcus aureus isolate LY 1999-0053 after 18 hrs by broth microdilution assay; assay type: functional; conditions: isolate LY 1999-0053, 18 h; in short: as §3
Enterococcus faecium [19] = test: Antibacterial activity against Enterococcus faecium isolate 015205731401 after 18 hrs by broth microdilution assay; assay type: functional; conditions: isolate 015205731401, 18 h; in short: as §1
Listeria monocytogenes [20] = test: Antibacterial activity against Listeria monocytogenes isolate 015170199001 after 18 hrs by broth microdilution assay; assay type: functional; conditions: isolate 015170199001, 18 h; in short: as §1
Enterococcus faecium [21] = test: Antibacterial activity against […] Enterococcus faecium isolate 0151850763 after 18 hrs by broth microdilution assay; assay type: functional; conditions: isolate 0151850763, 18 h; in short: as §4
Enterococcus faecium [22] = test: Antibacterial activity against Enterococcus faecium isolate 015205261801 after 18 hrs by broth microdilution assay; assay type: functional; conditions: isolate 015205261801, 18 h; in short: as §4
Staphylococcus aureus [23] = test: Antibacterial activity against methicillin-resistant Staphylococcus aureus LAC USA300 after 18 hrs by broth microdilution assay; assay type: functional; in short: as §3

Row | Structure (SMILES) | MIC (Listeria monocytogenes [1]) [µM] | MIC (Enterococcus faecalis [2]) [µM] | CMC [3] [mmol/L] | MIC (Staphylococcus aureus [4]) [µM] | MIC (Listeria monocytogenes [6]) [µM] | MIC (Staphylococcus aureus [7]) [µM] | MIC (Staphylococcus aureus [8]) [µM] | MIC (Staphylococcus aureus [9]) [µM] | MIC (Listeria monocytogenes [10]) [µM] | MIC (Staphylococcus aureus [11]) [µM] | MIC (Staphylococcus aureus [12]) [µM] | MIC (Staphylococcus aureus [13]) [µM] | MIC (Staphylococcus aureus [14]) [µM] | MIC (Enterococcus faecium [15]) [µM] | MIC (Enterococcus faecalis [16]) [µM] | MIC (Staphylococcus aureus [17]) [µM] | MIC (Staphylococcus aureus [18]) [µM] | MIC (Enterococcus faecium [19]) [µM] | MIC (Listeria monocytogenes [20]) [µM] | MIC (Enterococcus faecium [21]) [µM] | further results
1 | CCCCC[C@@H]1OC[C@H]2O[C@H](OC)[C@H](O)[C@@H](O)[C@@H]2O1 | > 4000 | > 4000 | 6.5 | > 4000 |  |  |  |  |  |  |  |  |  |  |  |  |  |  |  |  | MIC (Escherichia coli): > 4000 µM; MIC (Pseudomonas aeruginosa): > 4000 µM
2 | CCCCCCCCCCCCOC[C@H]1OC(O)[C@H](O)[C@@H](O)[C@@H]1O (stereo not given in full) |  |  |  |  |  |  |  |  |  |  |  |  |  |  |  |  |  |  |  |  | CMC [5]: 0.5 mmol/L
3 | CCCCCCCCCCCCO[C@H]1[C@H](OC)O[C@@H](C)[C@H](O)[C@H]1O | 90 (≈ 31.2 µg/mL) | 50 (≈ 17.3 µg/mL) |  | 50 (≈ 17.3 µg/mL) | 90 (≈ 31.2 µg/mL) | 90 (≈ 31.2 µg/mL) | 90 (≈ 31.2 µg/mL) | 180 (≈ 62.4 µg/mL) | 90 (≈ 31.2 µg/mL) | 180 (≈ 62.4 µg/mL) | 90 (≈ 31.2 µg/mL) | 50 (≈ 17.3 µg/mL) | 90 (≈ 31.2 µg/mL) | 50 (≈ 17.3 µg/mL) | 50 (≈ 17.3 µg/mL) | 180 (≈ 62.4 µg/mL) | 90 (≈ 31.2 µg/mL) | 20 (≈ 6.93 µg/mL) | 90 (≈ 31.2 µg/mL) | 50 (≈ 17.3 µg/mL) | MIC (Enterococcus faecium [22]): 50 µM (≈ 17.3 µg/mL); MIC (Staphylococcus aureus [23]): 90 µM (≈ 31.2 µg/mL)
4 | CCCCCCCCCCCCOC[C@H]1O[C@H](OC)[C@H](O)[C@@H](O)[C@H]1O | 180 (≈ 65.3 µg/mL) | 180 (≈ 65.3 µg/mL) | 0.47 | > 710 | 180 (≈ 65.3 µg/mL) | > 710 | > 710 | > 710 | 180 (≈ 65.3 µg/mL) | > 710 | > 710 | > 710 | > 710 | > 710 | 180 (≈ 65.3 µg/mL) | > 710 | > 710 | 90 (≈ 32.6 µg/mL) | 180 (≈ 65.3 µg/mL) | 350 (≈ 127 µg/mL) | MIC (Enterococcus faecium [22]): 20 µM (≈ 7.25 µg/mL); MIC (Staphylococcus aureus [23]): > 710 µM
5 | CCCCCCCCCCCCO[C@H]1[C@H](O)[C@@H](O)[C@@H](OC)O[C@@H]1CO |  |  | 0.046 |  |  |  |  |  |  |  |  |  |  |  |  |  |  |  |  |  | 
6 | CCCCCCCCCCC[C@@H]1OC[C@H]2O[C@H](OC)[C@H](O)[C@@H](O)[C@@H]2O1 |  |  | > 0.06 |  |  |  |  |  |  |  |  |  |  |  |  |  |  |  |  |  | 
7 | CCCCCCCCCCCCOC[C@H]1O[C@H](OC)[C@@H](O)[C@@H](O)[C@@H]1O | 90 (≈ 32.6 µg/mL) | 40 (≈ 14.5 µg/mL) |  | 90 (≈ 32.6 µg/mL) | 40 (≈ 14.5 µg/mL) | 90 (≈ 32.6 µg/mL) | 90 (≈ 32.6 µg/mL) | 180 (≈ 65.3 µg/mL) | 20 (≈ 7.25 µg/mL) | 180 (≈ 65.3 µg/mL) | 90 (≈ 32.6 µg/mL) | 90 (≈ 32.6 µg/mL) | 180 (≈ 65.3 µg/mL) | 90 (≈ 32.6 µg/mL) | 90 (≈ 32.6 µg/mL) | 180 (≈ 65.3 µg/mL) | 90 (≈ 32.6 µg/mL) | 40 (≈ 14.5 µg/mL) | 40 (≈ 14.5 µg/mL) | 40 (≈ 14.5 µg/mL) | MIC (Enterococcus faecium [22]): 40 µM (≈ 14.5 µg/mL); MIC (Staphylococcus aureus [23]): 90 µM (≈ 32.6 µg/mL)
8 | CCCCCCCCCCC[C@@H]1OC[C@H]2O[C@@H](OC)[C@H](O)[C@@H](O)[C@@H]2O1 | 40 (≈ 14.4 µg/mL) | 180 (≈ 64.9 µg/mL) |  | 180 (≈ 64.9 µg/mL) | 180 (≈ 64.9 µg/mL) | 370 (≈ 133 µg/mL) | 180 (≈ 64.9 µg/mL) | 180 (≈ 64.9 µg/mL) | 40 (≈ 14.4 µg/mL) | 180 (≈ 64.9 µg/mL) | 180 (≈ 64.9 µg/mL) | 180 (≈ 64.9 µg/mL) | 180 (≈ 64.9 µg/mL) | 90 (≈ 32.4 µg/mL) | 90 (≈ 32.4 µg/mL) | 180 (≈ 64.9 µg/mL) | 180 (≈ 64.9 µg/mL) | 40 (≈ 14.4 µg/mL) | 40 (≈ 14.4 µg/mL) | 90 (≈ 32.4 µg/mL) | MIC (Enterococcus faecium [22]): 20 µM (≈ 7.21 µg/mL); MIC (Staphylococcus aureus [23]): 180 µM (≈ 64.9 µg/mL)
9 | CCCCCCC[C@@H]1OC[C@H]2O[C@H](OC)[C@H](O)[C@@H](O)[C@@H]2O1 | 2000 (≈ 609 µg/mL) | > 4000 | 2.5 | > 4000 |  |  |  |  |  |  |  |  |  |  |  |  |  |  |  |  | MIC (Escherichia coli): > 4000 µM; MIC (Pseudomonas aeruginosa): > 4000 µM
10 | CCCCCCCCCCCCOC[C@H]1O[C@H](OC)[C@H](O)[C@@H](O)[C@@H]1O | 40 (≈ 14.5 µg/mL) |  | 0.03 | 40 (≈ 14.5 µg/mL) |  |  |  |  |  |  |  |  |  |  |  |  |  |  |  |  | 
11 | CCCCCCCCCCCC(=O)OC[C@H]1O[C@H](O[C@]2(CO)O[C@H](CO)[C@@H](O)[C@@H]2O)[C@H](O)[C@@H](O)[C@@H]1O |  |  |  |  |  |  |  |  |  |  |  |  |  |  |  |  |  |  |  |  | CMC [5]: 0.25 mmol/L
12 | CCCCCCCCCCCCO[C@@H]1O[C@H](CO)C(O[C@H]2O[C@H](CO)[C@@H](O)[C@H](O)[C@H]2O)[C@H](O)[C@H]1O (single isomer, unassigned) |  |  |  |  |  |  |  |  |  |  |  |  |  |  |  |  |  |  |  |  | CMC [5]: 0.2 mmol/L
